Experimental data as given in ChEMBL document CHEMBL3271938, “Podophyllotoxin analogs. 1. Synthesis and biological evaluation of certain trans-2-aryl-trans-6-hydroxymethyl-3-cyclohexenecarboxylic acid gamma-lactones as antimitotic agents” (1976).

Experiments:
Tubulin (Bos taurus) [1] = target: T1, Tubulin (Bos taurus) (UniProt Q6B856+Q862L2+Q862F3); assay: Displacement of [3H]colchicine from bovine brain tubulin at 10 uM after 90 mins by liquid scintillation counting in presence of 10 uM [3H]colchicine
Tubulin (Bos taurus) [2] = target: T1, Tubulin (Bos taurus); assay: Displacement of [3H]colchicine from bovine brain tubulin at 40 uM after 90 mins by liquid scintillation counting in presence of 10 uM [3H]colchicine
Tubulin (Bos taurus) [3] = target: T1, Tubulin (Bos taurus); assay: Displacement of [3H]colchicine from bovine brain tubulin at 60 uM after 90 mins by liquid scintillation counting in presence of 10 uM [3H]colchicine
Tubulin (Bos taurus) [4] = target: T1, Tubulin (Bos taurus); assay: Displacement of [3H]colchicine from bovine brain tubulin at 100 uM after 90 mins by liquid scintillation counting in presence of 10 uM [3H]colchicine
[5] = Inhibition of colony formation in BDF1 mouse bone marrow cells assessed as percentage of colony forming cell at 0.5 uM after 7 days by microscopic analysis relative to control; format: functional; design: scale not given: the % may be the effect or the level left
Outline: (§1)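 Femoral marrow from female BDF1 mice (8-12 weeks) was dispersed and 1 × 10^5 cells plated in 1.0 ml of 0.3% agar. Medium was McCoy's 5A with supplements, 10^-4 M dithiothreitol, 10% fetal calf and 5% horse serum, plus L-cell CSF. Compound came from a 1 mM stock in Me2SO/EtOH saline, diluted serially 1:10. Incubated 7 days at 37°C under 12% CO2/8% O2; colonies counted microscopically as % of control.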

[6] = Inhibition of colony formation in BDF1 mouse bone marrow cells assessed as percentage of colony forming cell at 5 uM after 7 days by microscopic analysis relative to control; format: functional; design: scale not given: the % may be the effect or the level left; outline: as §1
[7] = Inhibition of colony formation in BDF1 mouse bone marrow cells assessed as percentage of colony forming cell at 50 uM after 7 days by microscopic analysis relative to control; format: functional; design: scale not given: the % may be the effect or the level left; outline: as §1
P815 [8] = assay: Inhibition of colony formation in mouse P815 cells assessed as percentage of colony forming cell at 0.5 uM after 7 days by microscopic analysis relative to control; format: functional; design: scale not given: the % may be the effect or the level left
Outline: (§2)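 P-815 mastocytoma cells, passaged in vitro, plated at 1 × 10^3 cells in 1.0 ml of 0.3% agar. Medium was McCoy's 5A with supplements, 10^-4 M dithiothreitol, 10% fetal calf and 5% horse serum. Compound came from a 1 mM stock in Me2SO/EtOH saline, diluted serially 1:10. Incubated 7 days at 37°C under 12% CO2/8% O2; colonies counted microscopically as % of control.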

P815 [9] = assay: Inhibition of colony formation in mouse P815 cells assessed as percentage of colony forming cell at 5 uM after 7 days by microscopic analysis relative to control; format: functional; design: scale not given: the % may be the effect or the level left; outline: as §2
P815 [10] = assay: Inhibition of colony formation in mouse P815 cells assessed as percentage of colony forming cell at 50 uM after 7 days by microscopic analysis relative to control; format: functional; design: scale not given: the % may be the effect or the level left; outline: as §2
[11] = Inhibition of colony formation in BDF1 mouse bone marrow cells assessed as percentage of colony forming cell at 5 nM after 7 days by microscopic analysis relative to control; format: functional; design: scale not given: the % may be the effect or the level left; outline: as §1
[12] = Inhibition of colony formation in BDF1 mouse bone marrow cells assessed as percentage of colony forming cell at 50 nM after 7 days by microscopic analysis relative to control; format: functional; design: scale not given: the % may be the effect or the level left; outline: as §1
P815 [13] = assay: Inhibition of colony formation in mouse P815 cells assessed as percentage of colony forming cell at 5 nM after 7 days by microscopic analysis relative to control; format: functional; design: scale not given: the % may be the effect or the level left; outline: as §2
P815 [14] = assay: Inhibition of colony formation in mouse P815 cells assessed as percentage of colony forming cell at 50 nM after 7 days by microscopic analysis relative to control; format: functional; design: scale not given: the % may be the effect or the level left; outline: as §2
Tubulin (Bos taurus) [15] = target: T1, Tubulin (Bos taurus); assay: Displacement of [3H]colchicine from bovine brain tubulin at 20 uM after 90 mins by liquid scintillation counting in presence of […]
Tubulin (Bos taurus) [16] = target: T1, Tubulin (Bos taurus); assay: Displacement of [3H]colchicine from bovine brain tubulin at 50 uM after 90 mins by liquid scintillation counting in presence of 10 uM [3H]colchicine
Tubulin (Bos taurus) [17] = target: T1, Tubulin (Bos taurus); assay: Displacement of [3H]colchicine from bovine brain tubulin at 200 uM after 90 mins by liquid scintillation counting in presence of 10 uM [3H]colchicine

Molecule `O=C1OC[C@H]2CC=C[C@H](c3ccc4c(c3)OCO4)[C@@H]12` has an Activity (Tubulin (Bos taurus) [1]) of 17600 cpm, an Activity (Tubulin (Bos taurus) [2]) of 17600 cpm and an Activity (Tubulin (Bos taurus) [3]) of 17300 cpm. The Activity (Tubulin (Bos taurus) [4]) was 12400 cpm, the Activity [5] was 97% and the Activity [6] was 105%. It also gave an Activity [7] of 115%, an Activity (P815 [8]) of 89% and an Activity (P815 [9]) of 112%. For the same molecule, the Activity (P815 [10]) was 138%.
Molecule `O=C1OC[C@H]2CC=C[C@H](c3ccccc3)[C@H]12` has an Activity (Tubulin (Bos taurus) [1]) of 12200 cpm, an Activity (Tubulin (Bos taurus) [2]) of 15600 cpm and an Activity (Tubulin (Bos taurus) [3]) of 18500 cpm. The Activity (Tubulin (Bos taurus) [4]) was 15500 cpm, the Activity [5] was 96% and the Activity [6] was 95%. The Activity [7] was 107%, the Activity (P815 [8]) was 74% and the Activity (P815 [9]) was 75%. It also gave an Activity (P815 [10]) of 93%.
With `COc1cc([C@H]2C=CC[C@@H]3C(=O)OC[C@@H]32)cc(OC)c1OC` (relative stereo) the Activity (Tubulin (Bos taurus) [1]) was 18500 cpm, the Activity (Tubulin (Bos taurus) [2]) was 11600 cpm and the Activity (Tubulin (Bos taurus) [3]) was 18400 cpm. The Activity (Tubulin (Bos taurus) [4]) was 18200 cpm, the Activity [5] was 75% and the Activity [6] was 73%. For the same molecule, the Activity [7] was 55%, the Activity (P815 [8]) was 81% and the Activity (P815 [9]) was 89%. It also gave an Activity (P815 [10]) of 178%.
In the case of `O=C1OC[C@H]2CC=C[C@H](c3ccc4c(c3)OCO4)[C@H]12`, the Activity (Tubulin (Bos taurus) [1]) is reported as 16000 cpm, the Activity (Tubulin (Bos taurus) [2]) is reported as 20100 cpm and the Activity (Tubulin (Bos taurus) [3]) is reported as 18200 cpm. The Activity (Tubulin (Bos taurus) [4]) was 19600 cpm, the Activity [5] was 87% and the Activity [6] was 143%. For the same molecule, the Activity [7] was 170%, the Activity (P815 [8]) was 101% and the Activity (P815 [9]) was 86%. It also gave an Activity (P815 [10]) of 143%.
`COc1cc([C@@H]2c3cc4c(cc3[C@H](O)[C@H]3COC(=O)[C@H]23)OCO4)cc(OC)c1OC` [PODOFILOX] showed an Activity [11] of 95%, an Activity [12] of 1% and an Activity [5] of 0%. It also gave an Activity (P815 [13]) of 91%, an Activity (P815 [14]) of 0% and an Activity (P815 [8]) of 0%.
`COc1cc([C@H]2C=CC[C@@H]3C(=O)OC[C@H]32)cc(OC)c1OC` gave an Activity (Tubulin (Bos taurus) [4]) of 11500 cpm, an Activity (Tubulin (Bos taurus) [15]) of 9070 cpm and an Activity (Tubulin (Bos taurus) [16]) of 11900 cpm. For the same molecule, the Activity (Tubulin (Bos taurus) [17]) was 8690 cpm, the Activity [5] was 90% and the Activity [6] was 74%. The Activity [7] was 135%, the Activity (P815 [8]) was 89% and the Activity (P815 [9]) was 95%. The Activity (P815 [10]) was 109%.
In the case of `O=C1OC[C@H]2CC=C[C@H](c3ccccc3)[C@@H]12` (relative stereo), the Activity (Tubulin (Bos taurus) [1]) is reported as 1320 cpm, the Activity (Tubulin (Bos taurus) [2]) is reported as 12300 cpm and the Activity (Tubulin (Bos taurus) [3]) is reported as 13900 cpm. The Activity (Tubulin (Bos taurus) [4]) was 13600 cpm.
